Laboratory results reported in ChEMBL document CHEMBL1157779, “Merging the structural motifs of functionalized amino acids and alpha-aminoamides: compounds with significant anticonvulsant activities” (J Med Chem, 2010).
The source made the active and inactive calls. The calls are words filed in the database; no cut-off is given here.

Columns and labels:
[1] = (§1) Behavioral toxicity in po dosed Sprague-Dawley albino rat; assay type: organism-based; conditions: Sprague-Dawley, in vivo
[2] = test system: Mus musculus; assay: Anticonvulsant activity in albino mouse assessed as protection against subcutaneous metrazole-induced seizures up to 300 mg/kg, ip after 0.5 hrs; assay type: functional, organism-based; set-up: dose 300 mg/kg
In short: (§2)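 Male albino Carworth Farms No. 1 mice dosed ip under NIH Anticonvulsant Screening Program; subcutaneous Metrazol seizure challenge at 0.5 and 4 h after doses up to 300 mg/kg.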

[3] = test system: Mus musculus; assay: Anticonvulsant activity in albino mouse assessed as protection against subcutaneous metrazole-induced seizures up to 300 mg/kg, ip after 4 hrs; assay type: functional, organism-based; set-up: dose 300 mg/kg; in short: as §2
[4] = test system: Mus musculus; assay: Antiinflammatory activity in albino mouse assessed as reduction in formalin-induced late inflammation at 16 mg/kg, ip; assay type: functional, organism-based; set-up: dose 16 mg/kg
[5] = test system: Mus musculus; assay: Anticonvulsant activity in ip dosed albino mouse assessed as inhibition of maximal electroshock-induced seizures after 0.5 hrs; assay type: functional
[6] = (§3) Toxicity in ip dosed albino mouse after 0.5 hrs by rotarod test; assay type: organism-based; conditions: albino, in vivo
[7] = test system: Mus musculus; assay: Anticonvulsant activity in ip dosed albino mouse assessed as inhibition of maximal electroshock-induced seizures after […]; assay type: functional
[8] = species: Mus musculus; assay: Protective index, ratio of TD50 for albino mouse to anticonvulsant ED50 for albino mouse; assay type: functional
[9] = Behavioral toxicity in po dosed Sprague-Dawley albino rat after 0.25 to 4 hrs; assay type: organism-based; conditions: in vivo
In short: (§4)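 Oral dosing in male albino Sprague-Dawley rats with behavioral toxicity observation at set times after dosing, doses up to 500 mg/kg.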

[10] = test system: Mus musculus; assay: Anticonvulsant activity in ip dosed albino mouse assessed as protection against 6 Hz electric shock-induced seizures after 0.5 hrs; assay type: functional
In short: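 Psychomotor 6 Hz (32 mA) seizure model in male albino Carworth Farms No. 1 mice given compound ip; ED50 in mg/kg.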

[11] = test system: Rattus norvegicus; assay: Anticonvulsant activity in po dosed Sprague-Dawley albino rat assessed as inhibition of maximal electroshock-induced seizures after 0.25 to 2 hrs; assay type: functional
In short: (§5)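 Male albino Sprague-Dawley rats dosed orally; maximal electroshock seizures, protection scored as blockade of hind limb extension, tested at set times after dosing; ED50 in mg/kg from quantitative evaluation for active compounds.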

[12] = test system: Mus musculus; assay: Anticonvulsant activity in ip dosed albino mouse assessed as inhibition of maximal electroshock-induced seizures after 4 hrs; assay type: functional
In short: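 Male albino Carworth Farms No. 1 mice given compound ip; maximal electroshock applied and protection scored as blockade of hind limb extension; identification screening, then ED50 (mg/kg) from quantitative testing for active compounds.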

[13] = test system: Mus musculus; assay: as §3; assay type: organism-based; conditions: in vivo, 0.5 h
[14] = test system: Rattus norvegicus; assay: Anticonvulsant activity in po dosed Sprague-Dawley albino rat assessed as inhibition of maximal electroshock-induced seizures after 4 hrs; assay type: functional; in short: as §5
[15] = test system: Rattus norvegicus; assay: Anticonvulsant activity in po dosed Sprague-Dawley albino rat assessed as inhibition of maximal electroshock-induced seizures; assay type: functional; in short: as §5
[16] = test system: Rattus norvegicus; assay: (§6) Behavioral toxicity in po dosed Sprague-Dawley albino rat after 4 hrs; assay type: organism-based; conditions: in vivo, 4 h; in short: as §4
[17] = species: Rattus norvegicus; assay: Protective index, ratio of TD50 for Sprague-Dawley albino rat to anticonvulsant ED50 for Sprague-Dawley albino rat; assay type: functional
In short: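 Rat, oral: behavioral-toxicity TD50 divided by MES ED50, both in mg/kg.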

[18] = test system: Mus musculus; assay: Anticonvulsant activity in ip dosed albino mouse assessed as protection against subcutaneous metrazole-induced seizures; assay type: functional
In short: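 Subcutaneous Metrazol seizure model in male albino Carworth Farms No. 1 mice, ip dosing. Doses up to 300 mg/kg tested at two time points (0.5 and 4 h).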

[19] = test system: Mus musculus; assay: Anticonvulsant activity in ip dosed albino mouse assessed as inhibition of maximal electroshock-induced seizures after 2 hrs; assay type: functional
[20] = Toxicity in ip dosed albino mouse after 4 hrs by rotarod test; assay type: organism-based; conditions: in vivo
In short: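 Male albino Carworth Farms No. 1 mice dosed ip; neurological impairment by rotorod test at set times; TD50 (mg/kg) determined for compounds active in MES.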

[21] = test system: Rattus norvegicus; assay: Anticonvulsant activity in po dosed Sprague-Dawley albino rat assessed as inhibition of maximal electroshock-induced seizures after 1 hr; assay type: functional; in short: as §5
[22] = test system: Rattus norvegicus; assay: Behavioral toxicity in po dosed Sprague-Dawley albino rat after 1 hr; assay type: organism-based; conditions: in vivo, 1 h; in short: as §4
[23] = test system: Mus musculus; assay: Anticonvulsant activity in ip dosed albino mouse assessed as inhibition of maximal electroshock-induced seizures after 1 hr; assay type: functional
In short: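 Male albino Carworth Farms No. 1 mice dosed intraperitoneally; screened via the NIH Anticonvulsant Screening Program. Protection scored as blocking of hind limb extension after maximal electroshock. Median effective dose (ED50, mg/kg) obtained in quantitative evaluations of active compounds. Rotorod test gave TD50 for neurological impairment, and PI = TD50/ED50.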

[24] = as §6; assay type: organism-based; conditions: Sprague-Dawley, in vivo; in short: as §4
[25] = test system: Mus musculus; assay: Anticonvulsant activity in ip dosed albino mouse assessed as protection against 6 Hz electric shock-induced seizures after […]; assay type: functional
[26] = test system: Rattus norvegicus; assay: as §1; assay type: organism-based; conditions: in vivo
[27] = test system: Rattus norvegicus; assay: Anticonvulsant activity in po dosed Sprague-Dawley albino rat assessed as inhibition of maximal electroshock-induced seizures after 0.25 to 4 hrs; assay type: functional; in short: as §5

| SMILES | Activity [2] | Activity [3] | ED50 [5] | TD50 at 0.5 h [6] | ED50 [12] | other results |
| --- | --- | --- | --- | --- | --- | --- |
| COC[C@@H](NC(C)=O)C(=O)NCc1ccccc1 [LACOSAMIDE] | inactive | inactive | – | – | – | TD50 [1]: > 500 mg/kg; Activity [4]: Active |
| COC[C@@H](NC(C)=O)C(=O)NCc1ccc(OCc2ccc(F)cc2)cc1 | – | – | 10 mg/kg | 30 mg/kg | – | – |
| COC[C@@H](NC(C)=O)C(=O)NCc1ccc(NCc2cccc(F)c2)cc1 | – | – | 10 mg/kg | 30 mg/kg | – | – |
| COC[C@@H](NC(C)=O)C(=O)NCc1ccc(Oc2cccc(F)c2)cc1 | – | – | – | – | – | ED50 [7]: 5.5 mg/kg; Ratio TD50/ED50 [8]: 4.2; TD50 [9]: > 10 mg/kg; ED50 [10]: 10 mg/kg; ED50 [11]: < 10 mg/kg |
| CC(=O)N[C@H](C)C(=O)NCc1ccc(OCc2cccc(F)c2)cc1 | inactive | inactive | > 30 mg/kg | – | < 100 mg/kg | TD50 [13]: > 300 mg/kg; ED50 [14]: 31 mg/kg; ED50 [15]: 21 mg/kg; TD50 [16]: > 500 mg/kg; Ratio TD50/ED50 [17]: >16 |
| COC[C@@H](NC(C)=O)C(=O)NCc1ccc(OCCc2cccc(F)c2)cc1 | – | – | 30 mg/kg | 30 mg/kg | 30 mg/kg | – |
| COCC(NCc1ccc(OCc2cccc(F)c2)cc1)C(N)=O (racemic) | – | – | 30 mg/kg | 100 mg/kg | – | ED50 [18]: > 300 mg/kg |
| CC(=O)NCC(=O)NCc1ccc(OCc2cccc(F)c2)cc1 | inactive | inactive | – | – | 100 mg/kg | ED50 [19]: 30 mg/kg; TD50 at 4 h [20]: > 300 mg/kg; ED50 [21]: 31 mg/kg; ED50 [15]: 18 mg/kg; TD50 [22]: > 500 mg/kg; Ratio TD50/ED50 [17]: >16 |
| COC[C@@H](NC(C)=O)C(=O)NCc1ccc(C#Cc2cccc(F)c2)cc1 | – | – | – | – | < 100 mg/kg | ED50 [23]: > 30 mg/kg; TD50 at 4 h [20]: 100 mg/kg; ED50 [14]: 1.4 mg/kg; TD50 at 4 h [24]: 63 mg/kg |
| COC[C@@H](NC(C)=O)C(=O)NCc1ccc(COCc2cccc(F)c2)cc1 | – | – | 30 mg/kg | 30 mg/kg | – | – |
| COC[C@@H](NC(C)=O)C(=O)NCc1ccc(-c2cccc(F)c2)cc1 | – | – | 10 mg/kg | 100 mg/kg | – | ED50 [25]: < 30 mg/kg; ED50 [21]: 2.4 mg/kg; TD50 [26]: > 500 mg/kg; Ratio TD50/ED50 [17]: >250 |
| CC(=O)N[C@@H](C)C(=O)NCc1ccc(OCc2cccc(F)c2)cc1 | inactive | inactive | 100 mg/kg | – | > 300 mg/kg | ED50 [27]: > 30 mg/kg; TD50 [9]: > 30 mg/kg |
| COC[C@@H](NC(C)=O)C(=O)NCc1ccc(OCc2ccccc2F)cc1 | – | – | – | – | – | ED50 [7]: 6.7 mg/kg |
| COC[C@H](NC(C)=O)C(=O)NCc1ccc(OCc2cccc(F)c2)cc1 | inactive | inactive | – | – | – | – |
| NC(=O)C(NCc1ccc(OCc2cccc(F)c2)cc1)c1ccco1.O=C(O)C(=O)O (racemic) | – | – | 10 mg/kg | 100 mg/kg | – | ED50 [18]: 100 mg/kg |
